Measurements published in PubChem BioAssay AID2465 (Broad Institute, 2010).
Fewer than 10 of roughly 24,000 compounds were called active. Cut-off read from the data, not from the text of the source: active = caspase activation above about 5.9%; inconclusive = no clear call, values can overlap the other calls; inactive = below about 2.2%. The list is a sample of the results.

Experiment: Bcl2-A1 antagonists releasing BIM, apoptosis – cell-based, luminescence, HTS, two replicates, primary screen (AID 2465)
Conditions: MEF A1-2A-BIM cells, caspase-Glo luminescence, 3 h; stronger effect = higher value; percent of clofoctol response, DMSO zero; concentration not given here
In short: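 Material: A1-2A-BIM-expressing MEF cells. Buffer or medium: RPMI-1640 plus 10% FBS. Incubation: cells settled overnight, compound exposure 3 h at 37 °C, 5% CO2. Signal: Caspase-Glo 3/7 luminescence, 1 h at room temperature.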

Caspase activation, inactive:
COC(=O)CCCCCCC(=O)N/N=C/c1cccs1 0.382%
C[C@H](CO)N1C[C@H](C)[C@H](CN(C)C(=O)Nc2cccc3ccccc23)OCCCC[C@H](C)Oc2ccc(NC(=O)Nc3ccc4c(c3)OCO4)cc2C1=O 0.835%
Cc1noc(C)c1S(=O)(=O)Nc1ccc2c(c1)C(=O)N([C@@H](C)CO)C[C@H](C)[C@H](CN(C)CC1CCCCC1)OCCCC[C@H](C)O2 -0.748%
C[C@@H]1CN([C@@H](C)CO)C(=O)c2cc(NS(=O)(=O)c3cccs3)ccc2O[C@@H](C)CCCCO[C@@H]1CN(C)C(=O)NC1CCCCC1 -0.476%
Cc1ccc(S(=O)(=O)N(C)C[C@H]2Oc3c(NC(=O)c4ccc(-c5nccs5)cc4)cccc3C(=O)N([C@H](C)CO)C[C@H]2C)cc1 -0.882%
Cc1ccc(S(=O)(=O)N(C)C[C@H]2OCCCC[C@@H](C)Oc3ccc(NC(=O)NC4CCCCC4)cc3C(=O)N([C@H](C)CO)C[C@@H]2C)cc1 -0.124%
C[C@@H]1CN([C@H](C)CO)C(=O)c2cc(NC(=O)Nc3ccc(F)cc3)ccc2O[C@@H]1CN(C)Cc1ccc(Cl)c(Cl)c1 0.0143%
C[C@H]1CN([C@@H](C)CO)C(=O)c2cccc(NS(=O)(=O)c3cccs3)c2O[C@H]1CN(C)Cc1ccc(C(=O)Nc2ccccc2N)cc1 -0.485%
C[C@@H]1CN([C@H](C)CO)C(=O)Cc2cc(NC(=O)Nc3ccc4c(c3)OCO4)ccc2O[C@@H]1CN(C)Cc1ccc(C(=O)Nc2ccccc2N)cc1 -1.67%
O=C(CCCCCC(=O)N/N=C/c1ccc[nH]1)NO -0.622%
C[C@@H]1CCCCO[C@@H](CN(C)Cc2ccc3c(c2)OCO3)[C@@H](C)CN([C@@H](C)CO)C(=O)c2cc(NC(=O)C3CCCCC3)ccc2O1 1.06%
Cc1noc(C)c1NC(=O)N(C)C[C@@H]1OCCCC[C@H](C)Oc2ccc(NC(=O)NC3CCCCC3)cc2C(=O)N([C@H](C)CO)C[C@H]1C -1.23%
Cc1noc(C)c1S(=O)(=O)N(C)C[C@H]1OCCCC[C@@H](C)Oc2ccc(NC(=O)c3ccccc3)cc2C(=O)N([C@@H](C)CO)C[C@H]1C 0.679%
C[C@@H]1CCCCO[C@@H](CN(C)Cc2ccncc2)[C@H](C)CN([C@H](C)CO)C(=O)c2cc(NC(=O)NC3CCCCC3)ccc2O1 0.887%
C[C@@H]1CCCCO[C@@H](CN(C)C(=O)C2CCCCC2)[C@H](C)CN([C@H](C)CO)C(=O)c2cc(NC(=O)c3ccccc3)ccc2O1 -0.0371%
CNC[C@@H]1Oc2ccc(NC(=O)C3CCCCC3)cc2CC(=O)N([C@@H](C)CO)C[C@H]1C -2%
Cc1noc(C)c1NC(=O)Nc1ccc2c(c1)CC(=O)N([C@@H](C)CO)C[C@H](C)[C@H](CN(C)S(=O)(=O)c1c(C)noc1C)O2 -0.264%
C[C@@H]1CN([C@H](C)CO)C(=O)Cc2cc(NC(=O)C3CCCCC3)ccc2O[C@H]1CN(C)S(=O)(=O)c1ccc(Cl)cc1 -0.597%
Cc1noc(C)c1NC(=O)N(C)C[C@H]1OCCCC[C@H](C)Oc2ccc(NC(=O)Cc3ccccc3)cc2C(=O)N([C@H](C)CO)C[C@@H]1C -0.000815%
Cc1noc(C)c1S(=O)(=O)N(C)C[C@@H]1OCCCC[C@H](C)Oc2ccc(NC(=O)NC3CCCCC3)cc2C(=O)N([C@@H](C)CO)C[C@H]1C 2.87%
COc1cc(O)cc(OC)c1/C=N/NC(=O)c1ccccc1O -0.325%
C[C@@H]1CCCCO[C@@H](CN(C)C(=O)Nc2cccc3ccccc23)[C@H](C)CN([C@@H](C)CO)C(=O)c2cc(NS(=O)(=O)c3ccccc3)ccc2O1 0.255%
COc1ccc(S(=O)(=O)Nc2ccc3c(c2)C(=O)N([C@@H](C)CO)C[C@H](C)[C@@H](CN(C)C(=O)Nc2ccc4c(c2)OCO4)OCCCC[C@@H](C)O3)cc1 0.557%
C[C@H]1CCCCO[C@@H](CN(C)Cc2ccc3c(c2)OCO3)[C@@H](C)CN([C@@H](C)CO)C(=O)c2cc(NC(=O)c3ccccc3)ccc2O1 -0.254%
C[C@@H]1CN([C@@H](C)CO)C(=O)c2cc(NC(=O)Nc3ccccc3)ccc2O[C@H]1CN(C)S(=O)(=O)c1ccccc1 -0.0866%
C[C@@H]1CCCCO[C@H](CN(C)C(=O)Nc2cccc3ccccc23)[C@H](C)CN([C@@H](C)CO)C(=O)c2cc(NC(=O)CCCN(C)C)ccc2O1 -0.756%
COc1ccc(CN(C)C[C@@H]2OCCCC[C@H](C)Oc3ccc(NS(=O)(=O)c4ccc(F)cc4)cc3C(=O)N([C@@H](C)CO)C[C@@H]2C)cc1 0.494%
O=C(NO)c1cccc(C(=O)N/N=C/c2c[nH]c3ccccc23)c1 -1.04%
C[C@@H]1CN([C@@H](C)CO)C(=O)CCCn2nncc2CO[C@@H]1CN(C)S(=O)(=O)c1ccc(-c2ccccc2)cc1 -0.179%
Cc1ccc(S(=O)(=O)Nc2ccc3c(c2)C(=O)N([C@H](C)CO)C[C@H](C)[C@H](CN(C)C(=O)Nc2ccc4c(c2)OCO4)OCCCC[C@@H](C)O3)cc1 -0.5%
C[C@@H]1CCCCO[C@@H](CN(C)Cc2ccccc2)[C@H](C)CN([C@H](C)CO)C(=O)c2cc(NC(=O)Nc3cccc4ccccc34)ccc2O1 1.29%
C[C@@H]1CCCCO[C@@H](CN(C)CC2CCCCC2)[C@H](C)CN([C@H](C)CO)C(=O)c2cc(NC(=O)C3CCCCC3)ccc2O1 0.00789%
CC(C)NC(=O)Nc1ccc2c(c1)C(=O)N([C@H](C)CO)C[C@H](C)[C@@H](CN(C)Cc1ccc3c(c1)OCO3)OCCCC[C@H](C)O2 -0.756%
CNC[C@H]1OCCCC[C@@H](C)Oc2ccc(NS(C)(=O)=O)cc2C(=O)N([C@@H](C)CO)C[C@H]1C -0.624%
COc1ccc(S(=O)(=O)Nc2ccc3c(c2)C(=O)N([C@H](C)CO)C[C@@H](C)[C@H](CN(C)C(=O)c2ccncc2)OCCCC[C@@H](C)O3)cc1 0.262%
C[C@H]1CN([C@@H](C)CO)C(=O)CCCn2cc(nn2)CO[C@@H]1CN(C)S(=O)(=O)c1ccccc1C#N 0.483%
C[C@H]1CN([C@@H](C)CO)C(=O)Cc2cc(NC(=O)CCCCCC(=O)Nc3ccccc3N)ccc2O[C@@H]1CN(C)Cc1ccncc1 -0.722%
CC(C)NC(=O)Nc1ccc2c(c1)C(=O)N([C@@H](C)CO)C[C@@H](C)[C@H](CN(C)Cc1ccc(Cl)c(Cl)c1)OCCCC[C@H](C)O2 -1.26%
COc1ccc(NC(=O)N(C)C[C@H]2OCCCC[C@H](C)Oc3ccc(NC(=O)NC4CCCCC4)cc3C(=O)N([C@@H](C)CO)C[C@@H]2C)cc1 -0.198%
C[C@@H]1CN([C@H](C)CO)C(=O)c2cc(NC(=O)Cn3cnnn3)ccc2O[C@@H]1CN(C)C(=O)Nc1ccc2c(c1)OCO2 -0.00909%
C[C@H](CO)N1C[C@H](C)[C@@H](CN(C)CC2CC2)OCCCC[C@H](C)Oc2ccc(NC(=O)Cc3ccccc3)cc2C1=O 0.105%
CCCN(C)C[C@@H]1OCCCC[C@@H](C)Oc2ccc(NC(=O)Nc3ccc(C(F)(F)F)cc3)cc2C(=O)N([C@H](C)CO)C[C@H]1C 1.62%
C[C@H](CO)N1C[C@H](C)[C@@H](CN(C)Cc2ccncc2)Oc2ccc(NS(=O)(=O)c3ccc(Cl)cc3)cc2CC1=O -1.19%
